In ChEMBL document CHEMBL1121789, “Some analogues of luteinizing hormone-releasing hormone with substituents in position 10” (1981) one finds Potency data, which are given here for 6 molecules.

Square brackets hold non-standard residues; d marks the D form. Peptide text beside a SMILES is read from it. * marks the point of attachment. pGlu = O=C1CC[C@@H](C(=O)O)N1; X1 = O=C(NN*)C(F)(F)F; X5 = N/C(S)=N\N*; X2 = CC(=O)NN*; X3 = CN(N)*; X4 = O=CNN*

Assay [1] is filed under the species Rattus norvegicus. Description: In vitro FSH-release potency of compound was measured in rat hemipituitaries by taking LH-RH as standard. The assay is classed as functional. Put shortly:
(§1)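 Rat hemipituitaries incubated in vitro with each analogue, usually at two dose levels in a 2 × 2 (four-point) design against an LH-RH standard. Media sampled 6 h later and assayed for LH and FSH by radioimmunoassay. Potency expressed relative to the standard, with 95% confidence limits.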

The species named for assay [2] is Rattus norvegicus. Description: In vitro LH-release potency of compound was measured in rat hemipituitaries by taking LH-RH as standard. The assay is classed as functional. A digest of the protocol: as §1

In the case of `CC(C)C[C@H](NC(=O)CNC(=O)[C@H](Cc1ccc(O)cc1)NC(=O)[C@H](CO)NC(=O)[C@H](Cc1c[nH]c2ccccc12)NC(=O)[C@H](Cc1c[nH]cn1)NC(=O)[C@@H]1CCC(=O)N1)C(=O)N[C@@H](CCCN=C(N)N)C(=O)N1CCC[C@H]1C(=O)NNC(=O)C(F)(F)F` ([pGlu]HWSYGLRP-X1), the Potency in the assay listed under Rattus norvegicus [1] is on record as 0.9; in the assay listed under Rattus norvegicus [2], 1.
The corresponding values for `CC(C)C[C@H](NC(=O)CNC(=O)[C@H](Cc1ccc(O)cc1)NC(=O)[C@H](CO)NC(=O)[C@H](Cc1c[nH]c2ccccc12)NC(=O)[C@H](Cc1c[nH]cn1)NC(=O)[C@@H]1CCC(=O)N1)C(=O)N[C@@H](CCCN=C(N)N)C(=O)N1CCC[C@H]1C(=O)N/N=C(\N)S` ([pGlu]HWSYGLRP-X5) are 4.6 and 6.5.
The like results for `CC(C)C[C@H](NC(=O)CNC(=O)[C@H](Cc1ccc(O)cc1)NC(=O)[C@H](CO)NC(=O)[C@H](Cc1c[nH]c2ccccc12)NC(=O)[C@H](Cc1cnc[nH]1)NC(=O)[C@@H]1CCC(=O)N1)C(=O)N[C@@H](CCCNC(=N)N)C(=O)N1CCC[C@H]1C(=O)NCC(N)=O` [GONADORELIN] were, in that order, 100 and 100.
The corresponding values for `CC(=O)NNC(=O)[C@@H]1CCCN1C(=O)[C@H](CCCN=C(N)N)NC(=O)[C@H](CC(C)C)NC(=O)CNC(=O)[C@H](Cc1ccc(O)cc1)NC(=O)[C@H](CO)NC(=O)[C@H](Cc1c[nH]c2ccccc12)NC(=O)[C@H](Cc1c[nH]cn1)NC(=O)[C@@H]1CCC(=O)N1` ([pGlu]HWSYGLRP-X2) are 0.6 and 1.2.
`CC(C)C[C@H](NC(=O)CNC(=O)[C@H](Cc1ccc(O)cc1)NC(=O)[C@H](CO)NC(=O)[C@H](Cc1c[nH]c2ccccc12)NC(=O)[C@H](Cc1c[nH]cn1)NC(=O)[C@@H]1CCC(=O)N1)C(=O)N[C@@H](CCCN=C(N)N)C(=O)N1CCC[C@H]1C(=O)N(C)N` ([pGlu]HWSYGLRP-X3): the Potency in the assay listed under Rattus norvegicus [1] turned out to be 11; in the assay filed under Rattus norvegicus [2], 17.
The like results for `CC(C)C[C@H](NC(=O)CNC(=O)[C@H](Cc1ccc(O)cc1)NC(=O)[C@H](CO)NC(=O)[C@H](Cc1c[nH]c2ccccc12)NC(=O)[C@H](Cc1c[nH]cn1)NC(=O)[C@@H]1CCC(=O)N1)C(=O)N[C@@H](CCCN=C(N)N)C(=O)N1CCC[C@H]1C(=O)NNC=O` ([pGlu]HWSYGLRP-X4) were, in that order, 10 and 15.3.
